# Test results from ChEMBL document CHEMBL4346672, “Antimicrobial and KPC/AmpC inhibitory activity of functionalized benzosiloxaboroles” (Eur J Med Chem, 2019).
# Activity calls are given as the source filed them. No cut-off for these calls is given here.
# Columns and labels:
# [1] = Dissociation constant, pKa1 of compound in 0.1 M NaOH by potentiometric analysis; assay type: physicochemical
# Candida albicans = test: Antifungal activity against Candida albicans ATCC 90028 assessed as decrease in fungal cell growth at 0.78 to 12.5 mg/L incubated for 24 hrs by CLSI broth dilution method; assay type: functional; conditions: ATCC 90028, 24 h
# In short: (§1)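 Yeast broth dilution in RPMI 1640 with 2% glucose, compounds in DMSO. Yeasts pre-grown on Sabouraud dextrose agar. Growth read after 35 °C, 24 h.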
# Candida tropicalis [2] = test: Antifungal activity against Candida tropicalis IBA 171 assessed as decrease in fungal cell growth at 0.78 to 12.5 mg/L incubated for 24 hrs by CLSI broth dilution method; assay type: functional; conditions: IBA 171, 24 h; in short: as §1
# [3] = system: Meyerozyma guilliermondii; test: Antifungal activity against Candida guilliermondii IBA 155 assessed as decrease in fungal cell growth at 0.78 to 12.5 mg/L incubated for 24 hrs by CLSI broth dilution method; assay type: functional; conditions: IBA 155, 24 h; in short: as §1
# Saccharomyces cerevisiae [4] = test: Antifungal activity against Saccharomyces cerevisiae ATCC 9763 assessed as decrease in fungal cell growth at 0.78 to 12.5 mg/L incubated for 24 hrs by CLSI broth dilution method; assay type: functional; conditions: ATCC 9763, 24 h
# In short: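 Yeast strain subcultured on Sabouraud dextrose agar for 24–48 h at 30 °C before testing. Compounds dissolved in DMSO.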
# Candida parapsilosis = test: Antifungal activity against Candida parapsilosis ATCC 22019 assessed as diameter of zone inhibition incubated for 24 hrs by CLSI disc diffusion method; assay type: functional
# In short: (§2)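 Yeast disc diffusion on Mueller-Hinton agar supplemented with 2% glucose and 0.5 mg/L methylene blue. Compounds in DMSO. Yeasts subcultured on Sabouraud dextrose agar before testing. Zones read after 35 °C, 24 h.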
# Candida tropicalis [5] = test: Antifungal activity against Candida tropicalis IBA 171 assessed as diameter of zone inhibition incubated for 24 hrs by CLSI disc diffusion method; assay type: functional; in short: as §2
# [6] = system: Meyerozyma guilliermondii; test: Antifungal activity against Candida guilliermondii IBA 155 assessed as diameter of zone inhibition incubated for 24 hrs by CLSI disc diffusion method; assay type: functional; in short: as §2
# Saccharomyces cerevisiae [7] = test: Antifungal activity against Saccharomyces cerevisiae ATCC 9763 diameter of zone inhibition incubated for 24 hrs by CLSI disc diffusion method; assay type: functional
# In short: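 Disc-diffusion run on Mueller-Hinton II agar with 2% glucose and 0.5 mg/L methylene blue, using compounds in DMSO. Yeast was precultured on Sabouraud dextrose agar (24–48 h, 30 °C). Zones read after 24 h at 35 °C.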
# Staphylococcus aureus = test: Antibacterial activity against Staphylococcus aureus ATCC 6538P measured after 18 hrs by CLSI broth dilution method; assay type: functional
# In short: (§3)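 Broth MIC in Mueller-Hinton II broth following CLSI, compounds dissolved in DMSO. Strains subcultured twice on tryptic soy agar before testing. Growth read after 35 °C, 18 h.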
# [8] = system: Staphylococcus epidermidis; test: Antibacterial activity against Staphylococcus epidermidis ATCC 12228 measured after 18 hrs by CLSI broth dilution method; assay type: functional; conditions: ATCC 12228, 18 h; in short: as §3
# Enterococcus faecalis = test: Antibacterial activity against Enterococcus faecalis ATCC 29212 measured after 18 hrs by CLSI broth dilution method; assay type: functional; conditions: ATCC 29212, 18 h; in short: as §3
# [9] = system: Staphylococcus epidermidis; test: Antibacterial activity against Staphylococcus epidermidis ATCC 12228 assessed as diameter of zone inhibition measured after 18 hrs by CLSI disc diffusion method; assay type: functional
# In short: (§4)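 Disc diffusion on Mueller-Hinton II agar. Compounds dissolved in DMSO. Strains stored at -80 °C and subcultured twice on tryptic soy agar before testing. Inhibition zones read after 35 °C, 18 h.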
# Enterococcus faecium = test: Antibacterial activity against Enterococcus faecium ATCC 6057 assessed as diameter of zone inhibition measured after 18 hrs by CLSI disc diffusion method; assay type: functional; in short: as §4
# Bacillus subtilis = test: Antibacterial activity against Bacillus subtilis ATCC 6633 assessed as diameter of zone inhibition measured after 18 hrs by CLSI disc diffusion method; assay type: functional; in short: as §4
# Escherichia coli [10] = test: Antibacterial activity against Escherichia coli ATCC 25922 measured after 18 hrs by CLSI broth dilution method; assay type: functional; conditions: ATCC 25922, 18 h; in short: as §3
# Enterobacter cloacae [11] = test: Antibacterial activity against Enterobacter cloacae DSM 6234 measured after 18 hrs by CLSI broth dilution method; assay type: functional; conditions: DSM 6234, 18 h; in short: as §3
# [12] = system: Stenotrophomonas maltophilia; test: Antibacterial activity against Stenotrophomonas maltophilia ATCC 13637 measured after 18 hrs by CLSI broth dilution method; assay type: functional; conditions: ATCC 13637, 18 h; in short: as §3
# Burkholderia cepacia = test: Antibacterial activity against Burkholderia cepacia ATCC 25416 measured after 18 hrs by CLSI broth dilution method; assay type: functional; conditions: ATCC 25416, 18 h; in short: as §3
# Escherichia coli [13] = test: Antibacterial activity against Escherichia coli ATCC 25922 assessed as diameter of zone inhibition measured after 18 hrs by CLSI disc diffusion method; assay type: functional; in short: as §4
# Proteus mirabilis [14] = test: Antibacterial activity against Proteus mirabilis ATCC 12453 assessed as diameter of zone inhibition measured after 18 hrs by CLSI disc diffusion method; assay type: functional; in short: as §4
# Enterobacter cloacae [15] = test: Antibacterial activity against Enterobacter cloacae DSM 6234 assessed as diameter of zone inhibition measured after 18 hrs by CLSI disc diffusion method; assay type: functional; in short: as §4
# Pseudomonas aeruginosa [16] = test: Antibacterial activity against Pseudomonas aeruginosa ATCC 27853 assessed as diameter of zone inhibition measured after 18 hrs by CLSI disc diffusion method; assay type: functional, organism-based; in short: as §4
# Acinetobacter baumannii [17] = test: Antibacterial activity against Acinetobacter baumannii ATCC 19606 assessed as diameter of zone inhibition measured after 18 hrs by CLSI disc diffusion method; assay type: functional; in short: as §4
# [18] = system: Bordetella bronchiseptica; test: Antibacterial activity against Bordetella bronchiseptica ATCC 4617 assessed as diameter of zone inhibition measured after 18 hrs by CLSI disc diffusion method; assay type: functional; in short: as §4
# Klebsiella pneumoniae = test: Antibacterial activity against Klebsiella pneumoniae ATCC 13883 assessed as fold reduction of MIC in presence of efflux pump inhibitor PAbetaN incubated for 18 hrs by broth microdilution method; assay type: functional
# In short: (§5)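 MICs determined with and without PAβN at 50 mg/L in Mueller-Hinton broth containing 1 mM MgSO₄. 2-fold serial dilutions per CLSI. Fold change taken from the paired MICs after 35 °C, 18 h.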
# Proteus mirabilis [19] = test: Antibacterial activity against Proteus mirabilis ATCC 12453 assessed as fold reduction of MIC in presence of efflux pump inhibitor PAbetaN incubated for 18 hrs by broth microdilution method; assay type: functional; in short: as §5
# Enterobacter cloacae [20] = test: Antibacterial activity against Enterobacter cloacae DSM 6234 assessed as fold reduction of MIC in presence of efflux pump inhibitor PAbetaN incubated for 18 hrs by broth microdilution method; assay type: functional; in short: as §5
# Serratia marcescens [21] = test: Antibacterial activity against Serratia marcescens ATCC 13880 assessed as fold reduction of MIC in presence of efflux pump inhibitor PAbetaN incubated for 18 hrs by broth microdilution method; assay type: functional; in short: as §5
# Pseudomonas aeruginosa [22] = test: Antibacterial activity against Pseudomonas aeruginosa ATCC 27853 assessed as fold reduction of MIC in presence of efflux pump inhibitor PAbetaN incubated for 18 hrs microdilution method; assay type: functional; in short: as §5
# Acinetobacter baumannii [23] = test: Antibacterial activity against Acinetobacter baumannii ATCC 19606 assessed as fold reduction of MIC in presence of efflux pump inhibitor PAbetaN incubated for 18 hrs by broth microdilution method; assay type: functional; in short: as §5
# Serratia marcescens [24] = conditions: ATCC 13880
structure (smiles),measurement,setting,value
C[Si]1(C)OB(O)c2ccccc21,pKa,[1],7.9
same,MIC,Candida albicans,100 µg/mL
same,MIC,Candida tropicalis [2],25 µg/mL
same,MIC,[3],25 µg/mL
same,MIC,Saccharomyces cerevisiae [4],3.12 µg/mL
same,diameter of the inhibition zone (DIZ),Candida parapsilosis,11 mm
same,diameter of the inhibition zone (DIZ),Candida tropicalis [5],inactive
same,diameter of the inhibition zone (DIZ),[6],12 mm
same,diameter of the inhibition zone (DIZ),Saccharomyces cerevisiae [7],36 mm
same,MIC,Staphylococcus aureus,200 µg/mL
same,MIC,[8],50 µg/mL
same,MIC,Enterococcus faecalis,> 200 µg/mL
same,diameter of the inhibition zone (DIZ),[9],28 mm
same,diameter of the inhibition zone (DIZ),Enterococcus faecium,inactive
same,diameter of the inhibition zone (DIZ),Bacillus subtilis,14 mm
same,MIC,Escherichia coli [10],> 200 µg/mL
same,MIC,Enterobacter cloacae [11],> 200 µg/mL
same,MIC,[12],> 200 µg/mL
same,MIC,Burkholderia cepacia,200 µg/mL
same,diameter of the inhibition zone (DIZ),Escherichia coli [13],inactive
same,diameter of the inhibition zone (DIZ),Proteus mirabilis [14],inactive
same,diameter of the inhibition zone (DIZ),Enterobacter cloacae [15],inactive
same,diameter of the inhibition zone (DIZ),Pseudomonas aeruginosa [16],inactive
same,diameter of the inhibition zone (DIZ),Acinetobacter baumannii [17],inactive
same,diameter of the inhibition zone (DIZ),[18],inactive
same,fold change (FC),Klebsiella pneumoniae,2
same,fold change (FC),Proteus mirabilis [19],0
same,fold change (FC),Enterobacter cloacae [20],4
same,fold change (FC),Serratia marcescens [21],0
same,fold change (FC),Pseudomonas aeruginosa [22],8
same,fold change (FC),Acinetobacter baumannii [23],4
same,DIZ,Serratia marcescens [24],inactive
